How the values were obtained:
[1] = Cytotoxicity against Huh7 replicon cells; format: cell-based; conditions: human, huh-7
Hepatitis C virus = assay: Antiviral activity against HCV in Huh7 cells at 2 uM by subgenomic replicon assay; format: functional, Hepacivirus hominis; conditions: Huh-7
Procedure, shortened: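 Huh-7 replicon cells (luciferase reporter), grown to 85% confluency with >95% viability, seeded at 11 000 cells/well; compound added and incubated 48 h at 37 °C. Plates cooled 30 min to room temperature, luciferase reagent added, luminescence read after 3 min. Inhibition calculated with no-cell wells as low signal and compound-free cells as high signal; duplicate testing.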

Structure (SMILES) | Activity [1] | inhibition at 2 µM (Hepatitis C virus) [%]
C=C1C(=O)O[C@@H]2[C@H]1CCC(COC(=O)C(C)CC)[C@]1(O)CCC(=O)[C@@]21C (some centres undefined) | Not Active | 25
C=C1C(=O)O[C@@H]2[C@H]1CCC(COC(=O)CC(C)C)[C@]1(O)CCC(=O)[C@@]21C (some centres undefined) | Not Active | 63
C=C1C(=O)O[C@@H]2[C@H]1CC[C@H](COC(=O)CC)[C@]1(O)CCC(=O)[C@@]21C [HISPITOLIDE A] | Not Active | 55
C=C1C(=O)O[C@@H]2[C@H]1CC[C@H](COC(=O)CCC)[C@]1(O)CCC(=O)[C@@]21C [HISPITOLIDE B] | Not Active | 90
C=C1C(=O)O[C@@H]2[C@H]1CC[C@H](COC(=O)/C(C)=C/C)[C@]1(O)CCC(=O)[C@@]21C [HISPITOLIDE C] | Not Active | 98
C=C1C(=O)O[C@@H]2[C@H]1CC[C@H](COC(=O)C=C(C)C)[C@]1(O)CCC(=O)[C@@]21C [HISPITOLIDE D] | Not Active | 98
C=C1C(=O)O[C@@H]2[C@H]1CC[C@H](COC(=O)/C(C)=C\C)[C@]1(O)CCC(=O)[C@@]21C [HISPITOLIDE E] | Not Active | 65
